Experimental data: ChEMBL document CHEMBL1123088, “Synthesis and characterization of selected heteroarotinoids. Pharmacological activity as assessed in vitamin A deficient hamster tracheal organ cultures. Single-crystal X-ray diffraction analysis of 4,4-dimethylthiochroman-6-yl methyl ketone 1,1-dioxide and ethyl …” (1985)
One block for each molecule: values may come before it.

Key:
Cricetinae gen. sp. [1] = test: Dose for reversal of keratinization in epithelium of 50% of retinoid-deficient hamster tracheas in organ culture; type: functional, Cricetulus griseus; conditions: Trachea, read-out: ED50 (the source's name)
How it was run: (§1)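 Tracheas taken from vitamin A-deficient hamsters were kept in organ culture and scored for reversal of squamous keratinization of the epithelium. All-trans-retinoic acid was run at the same time as a reference in each separate experiment. ED50 is the molar dose that reverses keratinization in 50% of the retinoid-deficient tracheas.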

Cricetinae gen. sp. [2] = test: Percent activity in the Hamster tracheal organ culture assay at concentration 10e-10 (M); type: functional, Cricetulus griseus, Trachea; how it was run: as §1
Cricetinae gen. sp. [3] = test: Percent activity in the Hamster tracheal organ culture assay at concentration 10e-8(M); type: functional, Cricetulus griseus, Trachea; how it was run: as §1
Cricetinae gen. sp. [4] = test: Percent activity in the Hamster tracheal organ culture assay at concentration 10e-9 (M); type: functional, Cricetulus griseus, Trachea; how it was run: as §1
Cricetinae gen. sp. [5] = test: Percent activity in the Hamster tracheal organ culture assay at concentration 10e-11 (M); type: functional, Cricetulus griseus, Trachea; how it was run: as §1
Cricetinae gen. sp. [6] = test: Percent activity in the Hamster tracheal organ culture assay at concentration 10e-12 (M); type: functional, Cricetulus griseus, Trachea; how it was run: as §1
Cricetinae gen. sp. [7] = test: The dose for reversal of keratinization in epithelium of 50% of retinoid-deficient hamster tracheas in organ culture; type: functional, Cricetulus griseus; conditions: Trachea, read-out: ED50 (the source's name); how it was run: as §1
Cricetinae gen. sp. [8] = test: Dose for reversal of keratinization in epithelium of 50% of retinoid-deficient hamster tracheas in organ culture in experiment D; type: functional, Cricetulus griseus; conditions: Trachea, read-out: ED50 (the source's name); how it was run: as §1
Cricetinae gen. sp. [9] = test: Dose for reversal of keratinization in epithelium of 50% of retinoid-deficient hamster tracheas in organ culture in experiment A; type: functional, Cricetulus griseus; conditions: Trachea, read-out: ED50 (the source's name); how it was run: as §1
Cricetinae gen. sp. [10] = test: Dose for reversal of keratinization in epithelium of 50% of retinoid-deficient hamster tracheas in organ culture in experiment C; type: functional, Cricetulus griseus; conditions: Trachea, read-out: ED50 (the source's name); how it was run: as §1
Cricetinae gen. sp. [11] = test: Percent activity in the Hamster tracheal organ culture assay at concentration 10e-10 (M) in experiment B; type: functional, Cricetulus griseus, Trachea; how it was run: as §1
Cricetinae gen. sp. [12] = test: Percent activity in the Hamster tracheal organ culture assay at concentration 10e-10 (M) in experiment C; type: functional, Cricetulus griseus, Trachea; how it was run: as §1
Cricetinae gen. sp. [13] = test: Percent activity in the Hamster tracheal organ culture assay at concentration 10e-10 (M) in experiment D; type: functional, Cricetulus griseus, Trachea; how it was run: as §1
Cricetinae gen. sp. [14] = test: Percent activity in the Hamster tracheal organ culture assay at concentration 10e-11 (M) in experiment A; type: functional, Cricetulus griseus, Trachea; how it was run: as §1
Cricetinae gen. sp. [15] = test: Percent activity in the Hamster tracheal organ culture assay at concentration 10e-11 (M) in experiment B; type: functional, Cricetulus griseus, Trachea; how it was run: as §1
Cricetinae gen. sp. [16] = test: Percent activity in the Hamster tracheal organ culture assay at concentration 10e-11 (M) in experiment C; type: functional, Cricetulus griseus, Trachea; how it was run: as §1
Cricetinae gen. sp. [17] = test: Percent activity in the Hamster tracheal organ culture assay at concentration 10e-11 (M) in experiment D; type: functional, Cricetulus griseus, Trachea; how it was run: as §1
Cricetinae gen. sp. [18] = test: Percent activity in the Hamster tracheal organ culture assay at concentration 10e-12 (M) in experiment A; type: functional, Cricetulus griseus, Trachea; how it was run: as §1
Cricetinae gen. sp. [19] = test: Percent activity in the Hamster tracheal organ culture assay at concentration 10e-12 (M) in experiment B; type: functional, Cricetulus griseus, Trachea; how it was run: as §1
Cricetinae gen. sp. [20] = test: Percent activity in the Hamster tracheal organ culture assay at concentration 10e-12 (M) in experiment C; type: functional, Cricetulus griseus, Trachea; how it was run: as §1
Cricetinae gen. sp. [21] = test: Percent activity in the Hamster tracheal organ culture assay at concentration 10e-12 (M) in experiment D; type: functional, Cricetulus griseus, Trachea; how it was run: as §1
Cricetinae gen. sp. [22] = test: Dose for reversal of keratinization in epithelium of 50% of retinoid-deficient hamster tracheas in organ culture in experiment B; type: functional, Cricetulus griseus; conditions: Trachea, read-out: ED50 (the source's name); how it was run: as §1
Cricetinae gen. sp. [23] = test: Percent activity in the Hamster tracheal organ culture assay at concentration 10e-10 (M)

SMILES: CCOC(=O)c1ccc(/C=C(\C)c2ccc3c(c2)C(C)(C)CCS3)cc1
EC50 (Cricetinae gen. sp. [1]): 0.06 nM
Activity (Cricetinae gen. sp. [2]): 53.8%
Activity (Cricetinae gen. sp. [5]): 28.6%
Activity (Cricetinae gen. sp. [6]): 33.7%
Activity (Cricetinae gen. sp. [4]): 100%

SMILES: CC1=C(/C=C/C(C)=C/C=C/C(C)=C/C(=O)O)C(C)(C)CCC1 [TRETINOIN]
EC50 (Cricetinae gen. sp. [8]): 0.01 nM
EC50 (Cricetinae gen. sp. [9]): 0.02 nM
EC50 (Cricetinae gen. sp. [10]): 0.1 nM
Activity (Cricetinae gen. sp. [11]): 100%
Activity (Cricetinae gen. sp. [12]): 83.3%
Activity (Cricetinae gen. sp. [13]): 83.7%
Activity (Cricetinae gen. sp. [14]): 41.7%
Activity (Cricetinae gen. sp. [15]): 53.8%
Activity (Cricetinae gen. sp. [16]): 50%
Activity (Cricetinae gen. sp. [17]): 50%
Activity (Cricetinae gen. sp. [18]): 23.1%
Activity (Cricetinae gen. sp. [19]): 23.1%
Activity (Cricetinae gen. sp. [20]): 16.7%
Activity (Cricetinae gen. sp. [21]): 33.3%
EC50 (Cricetinae gen. sp. [22]): 0.009 nM
Activity (Cricetinae gen. sp. [23]): 76.9%

More lines, main results first:

EC50 (Cricetinae gen. sp. [1]): 0.6 nM
SMILES: C/C(=C\c1ccc(C(=O)O)cc1)c1ccc2c(c1)C(C)(C)CCO2
Activity (Cricetinae gen. sp. [2]): 18.6%
Activity (Cricetinae gen. sp. [3]): 71.4%
Activity (Cricetinae gen. sp. [4]): 71.4%

EC50 (Cricetinae gen. sp. [1]): 0.1 nM
SMILES: CCOC(=O)c1ccc(/C=C(\C)c2ccc3c(c2)C(C)(C)CCO3)cc1
Activity (Cricetinae gen. sp. [2]): 50%
Activity (Cricetinae gen. sp. [5]): 28.2%
Activity (Cricetinae gen. sp. [4]): 100%

EC50 (Cricetinae gen. sp. [7]): 0.1 nM
SMILES: CCOC(=O)c1ccc(/C=C(\C)c2ccc3c(c2)C(C)(C)CC[S+]3[O-])cc1 (centres undefined)
Activity (Cricetinae gen. sp. [2]): 57.1%
Activity (Cricetinae gen. sp. [5]): 11.1%
Activity (Cricetinae gen. sp. [3]): 100%
Activity (Cricetinae gen. sp. [4]): 100%
